Laboratory results published in ChEMBL document CHEMBL5104177, “Discovery and Crystallographic Studies of Trisubstituted Piperazine Derivatives as Non-Covalent SARS-CoV-2 Main Protease Inhibitors with High Target Specificity and Low Toxicity” (J Med Chem, 2022).
In brackets after ≈: the same amount, converted by molar mass.

Columns and labels:
Cathepsin F = biological target: T1, Cathepsin F (Homo sapiens, UniProt Q9UBX1); experiment: Inhibition of human Cathepsin F using Z-Phe-Arg-AMC as fluorogenic substrate incubated for 60 mins by FRET assay
T1 sequence (Q9UBX1 whole entry): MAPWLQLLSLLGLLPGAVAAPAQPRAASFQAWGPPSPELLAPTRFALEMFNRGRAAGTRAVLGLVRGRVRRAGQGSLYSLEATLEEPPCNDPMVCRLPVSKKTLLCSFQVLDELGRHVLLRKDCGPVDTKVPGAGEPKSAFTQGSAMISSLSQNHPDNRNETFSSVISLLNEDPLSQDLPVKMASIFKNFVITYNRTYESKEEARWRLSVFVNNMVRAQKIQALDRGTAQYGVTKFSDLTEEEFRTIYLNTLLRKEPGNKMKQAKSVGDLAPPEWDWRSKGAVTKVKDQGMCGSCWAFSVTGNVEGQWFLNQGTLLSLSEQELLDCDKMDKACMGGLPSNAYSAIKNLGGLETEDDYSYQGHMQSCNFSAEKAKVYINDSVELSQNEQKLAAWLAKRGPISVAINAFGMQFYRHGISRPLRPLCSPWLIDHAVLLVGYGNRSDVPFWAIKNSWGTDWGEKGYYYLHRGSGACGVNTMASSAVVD

SARS-CoV-2 [1] = experiment: Antiviral activity against SARS-CoV-2 infected in Vero E6 cells assessed as inhibition of viral replication incubated for 25 to 26 hrs by EliSpot reader based analysis; assay type: functional, organism-based; details: Severe acute respiratory syndrome coronavirus 2, Vero C1008
In short: (§1)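 Antiviral assay in SARS-CoV-2-infected Vero E6 cells, with remdesivir and GC-376 as positive controls, n = 3 biological replicates, SD reported. The potency index is EC50(remdesivir)/EC50(test compound), both measured in this assay.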

[2] = Cytotoxicity against African green monkey Vero E6 cells assessed as reduction in cell viability incubated for 26 hrs by celltiter 96 aqueous non-radioactive cell proliferation assay; assay type: toxicity, cell-based, Vero C1008; details: chlorocebus sabaeus
In short: (§2)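 Cytotoxicity measured in Vero E6 cells run in parallel with the antiviral assay, n = 3 biological replicates, SD reported.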

Caspase-3 = biological target: T2, Caspase-3 (Homo sapiens, UniProt P42574); experiment: Inhibition of human caspase-3 using Ac-Asp-Glu-Val-Asp-pNA as substrate incubated for 60 mins by FRET assay
T2 sequence (P42574 whole entry): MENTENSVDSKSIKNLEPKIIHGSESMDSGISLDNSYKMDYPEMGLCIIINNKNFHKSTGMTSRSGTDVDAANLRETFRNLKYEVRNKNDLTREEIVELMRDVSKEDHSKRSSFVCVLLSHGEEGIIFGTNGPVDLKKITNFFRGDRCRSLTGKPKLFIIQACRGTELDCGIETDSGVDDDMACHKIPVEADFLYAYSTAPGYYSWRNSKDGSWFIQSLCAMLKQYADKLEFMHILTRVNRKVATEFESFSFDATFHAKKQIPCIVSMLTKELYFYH

[3] = biological target: Replicase polyprotein 1ab (Severe acute respiratory syndrome coronavirus 2, UniProt P0DTD1); experiment: Inhibition of SARS-CoV-2 main protease using MCA-AVLQSGFR-Lys(Dnp)-Lys-NH2 as fluorescent substrate preincubated for 10 mins followed by substrate addition and measured every 10 sec for 10 mins by FRET assay
Procathepsin L = Procathepsin L (Homo sapiens, UniProt P07711); experiment: Inhibition of human Cathepsin L using Z-Leu-Arg-AMC as fluorogenic substrate incubated for 60 mins by FRET assay
Procathepsin L, sequence (P07711 whole entry): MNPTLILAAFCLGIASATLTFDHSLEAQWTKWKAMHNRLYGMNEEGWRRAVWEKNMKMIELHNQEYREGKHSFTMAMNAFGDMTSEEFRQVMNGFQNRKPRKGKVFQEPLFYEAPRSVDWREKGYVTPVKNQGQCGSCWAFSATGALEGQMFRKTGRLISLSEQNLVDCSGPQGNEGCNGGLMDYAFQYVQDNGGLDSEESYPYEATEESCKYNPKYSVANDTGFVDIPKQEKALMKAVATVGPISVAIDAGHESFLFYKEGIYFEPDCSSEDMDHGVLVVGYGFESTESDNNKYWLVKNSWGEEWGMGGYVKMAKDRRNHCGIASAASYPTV

Cathepsin K = biological target: T3, Cathepsin K (Homo sapiens, UniProt P43235); experiment: Inhibition of human Cathepsin K using Ac-LR-AMC as fluorogenic substrate incubated for 60 mins by FRET assay
T3 sequence (P43235 whole entry): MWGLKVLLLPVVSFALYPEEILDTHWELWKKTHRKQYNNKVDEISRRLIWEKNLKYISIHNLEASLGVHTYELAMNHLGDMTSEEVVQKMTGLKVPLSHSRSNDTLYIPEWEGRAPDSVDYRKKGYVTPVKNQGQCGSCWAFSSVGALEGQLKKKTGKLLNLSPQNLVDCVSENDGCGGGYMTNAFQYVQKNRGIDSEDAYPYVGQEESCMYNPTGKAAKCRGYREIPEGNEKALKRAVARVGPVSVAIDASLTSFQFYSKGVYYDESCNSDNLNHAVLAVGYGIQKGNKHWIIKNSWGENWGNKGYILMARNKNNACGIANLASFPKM

Cathepsin B = Cathepsin B (Homo sapiens, UniProt P07858); experiment: Inhibition of human Cathepsin B using Z-Leu-Arg-AMC as fluorogenic substrate incubated for 60 mins by FRET assay
[4] = Inhibition of SARS-CoV-1 main protease; design: species or system Severe acute respiratory syndrome-related coronavirus
In short: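 SARS-CoV-1 Mpro inhibition tested in addition to SARS-CoV-2 Mpro. Values are mean ± SD of three independent experiments.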

[5] = Microsomal stability in human liver microsomes assessed as intrinsic clearance at 1 uM preincubated for 10 mins followed by NADPH addition and measured upto 60 mins by LC-MS/MS analysis; assay type: ADME, Microsome; details: time < 70 min, read-out: CLH
[6] = Half life in Sprague-Dawley rat at 2 mg/kg, iv measured upto 24 hrs by LC-MS/MS analysis; assay type: ADME, organism-based; details: in vivo
In short: (§3)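 Single-dose pharmacokinetics in Sprague–Dawley rats: 2 mg/kg given i.v. or 10 mg/kg given orally, in separate arms. Plasma parameters were derived for each route. Oral bioavailability (F) was obtained from the two arms. Values are mean ± SD, n = 3.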

[7] = Tmax in Sprague-Dawley rat at 2 mg/kg, iv measured upto 24 hrs by LC-MS/MS analysis; assay type: ADME, organism-based; details: in vivo; in short: as §3
[8] = Cmax in Sprague-Dawley rat at 2 mg/kg, iv measured upto 24 hrs by LC-MS/MS analysis; assay type: ADME, organism-based; design: dose 2 mg/kg, time < 24 hrs, route iv; details: in vivo; in short: as §3
[9] = C0 in Sprague-Dawley rat at 2 mg/kg, iv measured upto 24 hrs by LC-MS/MS analysis; assay type: ADME, organism-based; details: in vivo; in short: as §3
[10] = AUC (0 to t) in Sprague-Dawley rat at 2 mg/kg, iv measured upto 24 hrs by LC-MS/MS analysis; assay type: ADME, organism-based; design: dose 2 mg/kg, time < 24 hrs, route iv; details: in vivo
[11] = AUC (0 to infinity) in Sprague-Dawley rat at 2 mg/kg, iv measured upto 24 hrs by LC-MS/MS analysis; assay type: ADME, organism-based; design: dose 2 mg/kg, time < 24 hrs, route iv; details: in vivo
[12] = Half life in Sprague-Dawley rat at 10 mg/kg, po measured upto 24 hrs by LC-MS/MS analysis; assay type: ADME, organism-based; details: in vivo; in short: as §3
[13] = MRT (0 to infinity) in Sprague-Dawley rat at 2 mg/kg, iv measured upto 24 hrs by LC-MS/MS analysis; assay type: ADME, organism-based; details: in vivo; in short: as §3
[14] = Clearance in Sprague-Dawley rat at 2 mg/kg, iv measured upto 24 hrs by LC-MS/MS analysis; assay type: ADME, organism-based; details: in vivo; in short: as §3
[15] = Tmax in Sprague-Dawley rat at 10 mg/kg, po measured upto 24 hrs by LC-MS/MS analysis; assay type: ADME, organism-based; details: in vivo; in short: as §3
[16] = Cmax in Sprague-Dawley rat at 10 mg/kg, po measured upto 24 hrs by LC-MS/MS analysis; assay type: ADME, organism-based; design: time < 24 hrs, dose 10 mg/kg, route po; details: in vivo; in short: as §3
[17] = AUC (0 to t) in Sprague-Dawley rat at 10 mg/kg, po measured upto 24 hrs by LC-MS/MS analysis; assay type: ADME, organism-based; design: dose 10 mg/kg, time < 24 hrs, route po; details: in vivo; in short: as §3
[18] = AUC (0 to infinity) in Sprague-Dawley rat at 10 mg/kg, po measured upto 24 hrs by LC-MS/MS analysis; assay type: ADME, organism-based; design: dose 10 mg/kg, time < 24 hrs, route po; details: in vivo; in short: as §3
[19] = MRT (0 to infinity) in Sprague-Dawley rat at 10 mg/kg, po measured upto 24 hrs by LC-MS/MS analysis; assay type: ADME, organism-based; details: in vivo; in short: as §3
[20] = Oral bioavailability in Sprague-Dawley rat at 10 mg/kg measured upto 24 hrs by LC-MS/MS analysis; assay type: ADME, organism-based; details: in vivo; in short: as §3
[21] = Kinetic solubility of the compound at pH 7.3; assay type: physicochemical; details: buffer, read-out: Kinetic_solubility
In short: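 Kinetic solubility measured in phosphate buffer at pH 7.3.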

[22] = Cytotoxicity against African green monkey Vero E6 cells assessed as reduction in cell viability; assay type: toxicity, cell-based; details: chlorocebus sabaeus; in short: as §2
SARS-CoV-2 [23] = experiment: Potency index, ratio of remdesivir EC50 to test compound EC50 for Antiviral activity against SARS-CoV-2 infected in Vero E6 cells assessed as inhibition of viral replication incubated for 25 to 26 hrs by EliSpot reader based analysis; assay type: functional, Severe acute respiratory syndrome coronavirus 2; in short: as §1

## CC(C)C[C@H](NC(=O)OCc1ccccc1)C(=O)N[C@@H](C[C@@H]1CCNC1=O)C(O)S(=O)(=O)O (stereo partly specified)
Cathepsin F
  IC50: 0.074 µM
SARS-CoV-2 [1]
  IC50: 0.2 µM

## CCC(CC)COC(=O)[C@H](C)N[P@](=O)(OC[C@H]1O[C@@](C#N)(c2ccc3c(N)ncnn23)[C@H](O)[C@@H]1O)Oc1ccccc1
SARS-CoV-2 [1]
  IC50: 2.8 µM

## O=C(c1cc(=O)[nH]c(=O)[nH]1)N1CCN(c2ccc(Cl)c(Cl)c2)CC1
SARS-CoV-2 [1]
  IC50: > 50 µM
[2]
  CC50 at 26 h: > 100 µM

## O=C(NCc1cccs1)[C@@H]1CN(C(=O)c2cccnc2)CCN1c1ccc(Cl)c(Cl)c1
Caspase-3
  IC50: 50 µM
[3]
  IC50: 0.0004 µM
Procathepsin L
  IC50: 50 µM
Cathepsin F
  IC50: 50 µM
Cathepsin K
  IC50: 50 µM
Cathepsin B
  IC50: 50 µM
SARS-CoV-2 [1]
  IC50: 1.1 µM
[2]
  CC50 at 26 h: > 100 µM
[4]
  IC50: 4.61 µM
[5]
  CLint scaled at 1 µM: 994 mL/min/kg
[6]
  half-life: 21.6 min
[7]
  Tmax: 4.8 min
[8]
  Cmax: 1310 ng/mL
[9]
  C0 at 24 h: 1760 ng/mL
[10]
  AUC(0-t) at 24 h: 627 ng·h/mL
[11]
  AUC: 637 ng·h/mL
[12]
  half-life: 104 min
[13]
  MRT inf: 24 min
[14]
  clearance: 52.3 mL/min/kg
[15]
  Tmax: 30 min
[16]
  Cmax: 74.6 ng/mL
[17]
  AUC(0-t) at 24 h: 235 ng·h/mL
[18]
  AUC: 230 ng·h/mL
[19]
  MRT inf: 147 min
[20]
  F: 72%
[21]
  solubility kinetic: 4.1 µg/mL (≈ 8.62 µM)

## O=C(NCc1ccco1)[C@H]1CN(C(=O)c2cc(=O)[nH]c(=O)[nH]2)CCN1c1ccc(Cl)c(Cl)c1
[3]
  IC50: 0.00298 µM

## O=c1[nH]cc(-c2cc(-c3cc(Cl)cc(OCc4ccccc4Cl)c3)c(=O)n(-c3cccnc3)c2)c(=O)[nH]1
[22]
  CC50: 1.7 µM

## O=C(NCc1ccco1)C1CN(C(=O)c2cc(=O)[nH]c(=O)[nH]2)CCN1Cc1ccc(Cl)cc1Cl (stereo unspecified)
[3]
  IC50: 0.00059 µM

## Cn1cnc(Cn2c(=O)[nH]/c(=N\c3cc4cn(C)nc4cc3Cl)n(Cc3cc(F)c(F)cc3F)c2=O)n1
SARS-CoV-2 [1]
  IC50: 0.37 µM
[2]
  CC50 at 26 h: > 100 µM

## O=C(NCc1cccs1)[C@@H]1CN(C(=O)c2cncc3ccccc23)CCN1c1ccc(Cl)c(Cl)c1
Caspase-3
  IC50: 50 µM
[3]
  IC50: 0.00044 µM
Procathepsin L
  IC50: 50 µM
Cathepsin F
  IC50: 50 µM
Cathepsin K
  IC50: 50 µM
Cathepsin B
  IC50: 50 µM
SARS-CoV-2 [1]
  IC50: 1 µM
[2]
  CC50 at 26 h: > 100 µM
SARS-CoV-2 [23]
  Ratio: 2.8

## O=C(NCc1cccs1)[C@@H]1CN(C(=O)c2cc(=O)[nH]c(=O)[nH]2)CCN1Cc1ccc(Cl)cc1Cl
[3]
  IC50: 0.00044 µM
SARS-CoV-2 [1]
  IC50: > 50 µM
[2]
  CC50 at 26 h: > 100 µM
[4]
  IC50: 1.29 µM

## O=C(NCc1ccco1)[C@@H]1CN(C(=O)c2cc(=O)[nH]c(=O)[nH]2)CCN1Cc1ccc(Cl)cc1Cl
[3]
  IC50: 0.00048 µM
[4]
  IC50: 1.65 µM

## O=C(NCc1ccco1)[C@@H]1CN(C(=O)c2cc(=O)[nH]c(=O)[nH]2)CCN1c1ccc(Cl)c(Cl)c1
[3]
  IC50: 0.00035 µM
SARS-CoV-2 [1]
  IC50: > 50 µM
[2]
  CC50 at 26 h: > 100 µM
[4]
  IC50: 1 µM

## O=C(NCc1cccs1)C1CN(C(=O)c2cc(=O)[nH]c(=O)[nH]2)CCN1c1ccc(Cl)c(Cl)c1 (racemic)
[3]
  IC50: 0.00061 µM

## O=C(NCc1ccco1)C1CN(C(=O)c2cc(=O)[nH]c(=O)[nH]2)CCN1c1ccc(Cl)c(Cl)c1 (racemic)
[3]
  IC50: 0.00079 µM

## O=C(NCc1cccs1)[C@@H]1CN(C(=O)c2cc(=O)[nH]c(=O)[nH]2)CCN1c1ccc(Cl)c(Cl)c1 (racemic)
[3]
  IC50: 0.0004 µM
SARS-CoV-2 [1]
  IC50: > 50 µM
[2]
  CC50 at 26 h: > 100 µM
[4]
  IC50: 1.09 µM
